Columns and labels:
Type in all cases: functional
Amaranthus [1] = experiment: Post-emergence herbicidal activity against Amaranthus ascendens assessed as growth inhibition at 75 g.a.i./ha applied at two-leaf stage measured after 15 days; details: 360 h, read-out: GI
How it was run: (§1)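 Pot-grown weeds sown 5 mm deep in greenhouse clay soil (pH 6.5, 1.7% organic matter, CEC 12.9 cmol/kg) at 22-25 °C. Stock diluted with water and sprayed post-emergence: dicots at 2-leaf stage, monocots at 1-leaf stage. Untreated and DMF solvent controls were included. % growth inhibition was scored visually versus untreated controls after 15 days. Triplicates averaged.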

Echinochloa crus-galli [2] = experiment: Post-emergence herbicidal activity against Echinochloa crus-galli (barnyard grass) assessed as growth inhibition at 75 g.a.i./ha applied at one-leaf stage measured after 15 days; details: 360 h, read-out: GI; how it was run: as §1
Amaranthus [3] = experiment: Pre-emergence herbicidal activity against Amaranthus ascendens assessed as growth inhibition at 75 g.a.i./ha applied 24 hr after seeds were sown measured after 15 days; details: read-out: GI
How it was run: (§2)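 Weeds sown 5 mm deep in pots of greenhouse clay soil (pH 6.5, 37.5% clay, CEC 12.9 cmol/kg) and grown at 22-25 °C. Water-diluted formulation was applied pre-emergence 24 h after sowing. Untreated and DMF solvent controls were included. Growth inhibition was visually rated in % against untreated controls after 15 days, as the mean of triplicates.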

Setaria viridis [4] = experiment: Post-emergence herbicidal activity against Setaria viridis (green foxtail) assessed as growth inhibition at 75 g.a.i./ha applied at one-leaf stage measured after 15 days; details: 360 h, read-out: GI; how it was run: as §1
Abutilon theophrasti [5] = experiment: Pre-emergence herbicidal activity against Abutilon theophrasti (velvetleaf) assessed as growth inhibition at 75 g.a.i./ha applied 24 hr after seeds were sown measured after 15 days; details: read-out: GI; how it was run: as §2
Abutilon theophrasti [6] = experiment: Post-emergence herbicidal activity against Abutilon theophrasti (velvetleaf) assessed as growth inhibition at 75 g.a.i./ha applied at two-leaf stage measured after 15 days; details: 360 h, read-out: GI; how it was run: as §1
Chenopodium album [7] = experiment: Post-emergence herbicidal activity against Chenopodium album assessed as growth inhibition at 75 g.a.i./ha applied at two-leaf stage measured after 15 days; details: 360 h, read-out: GI; how it was run: as §1
Digitaria sanguinalis [8] = experiment: Post-emergence herbicidal activity against Digitaria sanguinalis (hairy crabgrass) assessed as growth inhibition at 75 g.a.i./ha applied at one-leaf stage measured after 15 days; details: 360 h, read-out: GI; how it was run: as §1
Digitaria sanguinalis [9] = experiment: Pre-emergence herbicidal activity against Digitaria sanguinalis (hairy crabgrass) assessed as growth inhibition at 75 g.a.i./ha applied 24 hr after seeds were sown measured after 15 days; details: read-out: GI; how it was run: as §2
Chenopodium album [10] = experiment: Pre-emergence herbicidal activity against Chenopodium album assessed as growth inhibition at 75 g.a.i./ha applied 24 hr after seeds were sown measured after 15 days; details: read-out: GI; how it was run: as §2
Echinochloa crus-galli [11] = experiment: Pre-emergence herbicidal activity against Echinochloa crus-galli (barnyard grass) assessed as growth inhibition at 75 g.a.i./ha applied 24 hr after seeds were sown measured after 15 days; details: read-out: GI; how it was run: as §2
Setaria viridis [12] = experiment: Pre-emergence herbicidal activity against Setaria viridis (green foxtail) assessed as growth inhibition at 75 g.a.i./ha applied 24 hr after seeds were sown measured after 15 days; details: read-out: GI
How it was run: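 Preliminary pre-emergence screen at a single rate of 75 g a.i./ha. Stock diluted with water and sprayed on greenhouse pots 24 h after seeds were sown 5 mm deep in clay soil (pH 6.5, 1.7% organic matter); grown at 22-25 °C. Untreated and DMF solvent controls included; triplicate. Visual % growth inhibition vs untreated after 15 days, averaged and banded (>80% top band).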

SMILES | inhibition of growth at 75 g/ha (Amaranthus [1]) [%] | inhibition of growth at 75 g/ha (Echinochloa crus-galli [2]) [%] | inhibition of growth at 75 g/ha (Amaranthus [3]) [%] | inhibition of growth at 75 g/ha (Setaria viridis [4]) [%] | inhibition of growth at 75 g/ha (Abutilon theophrasti [5]) [%] | inhibition of growth at 75 g/ha (Abutilon theophrasti [6]) [%] | inhibition of growth at 75 g/ha (Chenopodium album [7]) [%] | inhibition of growth at 75 g/ha (Digitaria sanguinalis [8]) [%] | inhibition of growth at 75 g/ha (Digitaria sanguinalis [9]) [%] | inhibition of growth at 75 g/ha (Chenopodium album [10]) [%] | inhibition of growth at 75 g/ha (Echinochloa crus-galli [11]) [%] | inhibition of growth at 75 g/ha (Setaria viridis [12]) [%]
C#CCN1C(=O)COc2cc(F)c(N3C(=O)c4ccc(F)cc4C3=O)cc21 | > 80 | > 80 | > 80 | > 80 | > 80 | > 80 | > 80 | > 80 | > 80 | > 80 | > 80 | > 80
CCOC(=O)CN1C(=O)COc2cc(F)c(N3C(=O)c4ccc([N+](=O)[O-])cc4C3=O)cc21 | 50 | < 50 | < 50 | < 50 | < 50 | 50 | 50 | < 50 | < 50 | < 50 | < 50 | < 50
CCOC(=O)CN1C(=O)COc2cc(N3C(=O)c4ccccc4C3=O)c(F)cc21 | < 50 | < 50 | < 50 | < 50 | < 50 | < 50 | < 50 | < 50 | < 50 | < 50 | < 50 | < 50
CCOC(=O)CN1C(=O)COc2cc(N3C(=O)c4ccc(C)cc4C3=O)c(F)cc21 | < 50 | < 50 | < 50 | < 50 | < 50 | < 50 | < 50 | < 50 | < 50 | < 50 | < 50 | < 50
CCOC(=O)CN1C(=O)COc2cc(N3C(=O)c4cc(Cl)c(Cl)cc4C3=O)c(F)cc21 | < 50 | < 50 | < 50 | < 50 | < 50 | < 50 | < 50 | < 50 | < 50 | < 50 | < 50 | < 50
COC(=O)CN1C(=O)COc2cc(F)c(N3C(=O)C4=C(CCCC4)C3=O)cc21 | > 80 | 50 | 50 | 50 | 50 | > 80 | > 80 | 50 | < 50 | 50 | < 50 | < 50
COC(=O)C(C)N1C(=O)COc2cc(F)c(N3C(=O)C4=C(CCCC4)C3=O)cc21 (configuration not stated) | > 80 | > 80 | 50 | > 80 | > 80 | > 80 | > 80 | > 80 | < 50 | 50 | < 50 | < 50
CCOC(=O)CN1C(=O)COc2cc(F)c(N3C(=O)C4=C(CCCC4)C3=O)cc21 | > 80 | < 50 | > 80 | < 50 | > 80 | > 80 | > 80 | < 50 | < 50 | > 80 | < 50 | < 50
CCOC(=O)C(c1ccccc1)N1C(=O)COc2cc(F)c(N3C(=O)C4=C(CCCC4)C3=O)cc21 (configuration not stated) | > 80 | 50 | > 80 | > 80 | 50 | > 80 | > 80 | > 80 | 50 | > 80 | < 50 | 50
CCOC(=O)C(C)(C)N1C(=O)C(C)Oc2cc(F)c(N3C(=O)C4=C(CCCC4)C3=O)cc21 (configuration not stated) | > 80 | 50 | 50 | 50 | < 50 | > 80 | > 80 | 50 | < 50 | < 50 | < 50 | < 50
CCOC(=O)C(CC)N1C(=O)COc2cc(F)c(N3C(=O)C4=C(CCCC4)C3=O)cc21 (configuration not stated) | > 80 | 50 | 50 | 50 | > 80 | > 80 | > 80 | 50 | 50 | 50 | 50 | 50
COC(=O)CN1C(=O)C(C)Oc2cc(F)c(N3C(=O)C4=C(CCCC4)C3=O)cc21 (configuration not stated) | > 80 | < 50 | > 80 | 50 | > 80 | > 80 | > 80 | 50 | < 50 | > 80 | < 50 | < 50
CCOC(=O)C(C)N1C(=O)COc2cc(F)c(N3C(=O)C4=C(CCCC4)C3=O)cc21 (configuration not stated) | > 80 | > 80 | > 80 | > 80 | > 80 | > 80 | > 80 | > 80 | 50 | > 80 | < 50 | 50
CCC(C(=O)OC)N1C(=O)COc2cc(F)c(N3C(=O)C4=C(CCCC4)C3=O)cc21 (configuration not stated) | > 80 | < 50 | < 50 | 50 | < 50 | > 80 | > 80 | 50 | < 50 | < 50 | < 50 | < 50
CCOC(=O)CN1C(=O)C(C)Oc2cc(F)c(N3C(=O)C4=C(CCCC4)C3=O)cc21 (configuration not stated) | > 80 | < 50 | > 80 | < 50 | > 80 | > 80 | > 80 | < 50 | < 50 | > 80 | < 50 | < 50
CCOC(=O)C(c1ccccc1)N1C(=O)C(C)Oc2cc(F)c(N3C(=O)C4=C(CCCC4)C3=O)cc21 (configuration not stated) | > 80 | < 50 | 50 | 50 | 50 | > 80 | > 80 | 50 | > 80 | 50 | > 80 | > 80
